Consider seven molecules from ChEMBL document CHEMBL3784950, “Higginsianins A and B, Two Diterpenoid α-Pyrones Produced by Colletotrichum higginsianum, with in Vitro Cytostatic Activity” (J Nat Prod, 2016).

The structures appear in SMILES notation. Activity calls are given as the source filed them. The calls are words filed in the database; no cut-off is given here.

The nature of data set [1]: (§1) Antiproliferative activity against human Hs683 cells assessed as cell viability after 72 hrs by MTT assay. It is filed as functional, cell-based. As to conditions: Hs 683, 72 h. A digest of the protocol: (§2)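 Cells cultured 72 h with compound; MTT conversion to formazan read by spectrophotometry as a measure of metabolically active cells. IC50 is the concentration that reduces growth by 50% relative to control optical density. Six replicates per condition; one or two independent sextuplicate experiments.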
For orientation: Tetrazolium assays rely on reduction of a dye to a coloured formazan, in cell work by metabolically active cells.

For the next data set, the system named is A549. As to the kind of experiment: Antiproliferative activity against human A549 cells assessed as cell viability after 72 hrs by MTT assay. It counts as functional, cell-based. The following applies: for IC50: A549, 72 h. The procedure, abridged: as §2
In a further data set the test system is MCF7. The data set is described as follows: Antiproliferative activity against human MCF7 cells assessed as cell viability after 72 hrs by MTT assay. It is filed as functional, cell-based. As to conditions: for IC50: MCF7, 72 h. The procedure, abridged:
as §2

The next data set relates to SK-MEL-28. As to the kind of experiment: Antiproliferative activity against human SK-MEL-28 cells assessed as cell viability after 72 hrs by MTT assay. As to conditions: for IC50: SK-MEL-28, 72 h. It is filed as functional, cell-based. A digest of the protocol:
as §2

A short description of data set [2]: (§3) Antiproliferative activity against mouse B16F10 cells assessed as cell viability after 72 hrs by MTT assay. It counts as functional, cell-based. As to conditions: B16-F10, 72 h. A digest of the protocol:
as §2

The nature of data set [3]: (§4) Antiproliferative activity against human U373 cells assessed as cell viability after 72 hrs by MTT assay. The following applies: U373 MG. It counts as functional, cell-based, U-373MG ATCC. The procedure, abridged:
as §2

The subject of data set [4] is Hs 683. Described as §1. It counts as functional, cell-based. The procedure, abridged: as §2
A further data set concerns U-373MG ATCC. The description is as §4. It counts as functional, cell-based. A digest of the protocol:
as §2

For the next data set, the system named is B16-F10. The data set is described as §3. It is filed as functional, cell-based. A digest of the protocol: as §2
For data set [5], the system named is Hs 683. The data set is described as follows: Cytostatic activity against human Hs683 cells assessed as morphological changes at 1 uM after 48 hrs by phase contrast microscopic analysis. It is filed as functional, cell-based. A digest of the protocol:
(§5)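 Phase-contrast microscopy of Hs683 glioma cells treated at 1 versus 50 μM, judging cytostatic versus cytotoxic morphology.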

In data set [6] the test system is Hs 683. As to the kind of experiment: Cytotoxicity against human Hs683 cells assessed as morphological changes at 50 uM after 48 hrs by phase contrast microscopic analysis. It counts as functional, cell-based. A digest of the protocol:
as §5

Data set [7] is described as follows: Antiproliferative activity against human Hs683 cells assessed as growth inhibition at 1 uM after 72 hrs by quantitative video microscopic analysis relative to control. It is filed as functional. As to conditions: Hs 683, 72 h, read-out: GI. A digest of the protocol: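 Hs683 cells filmed by computer-assisted phase-contrast microscopy at 1 μM and 40 μM versus control. Global growth is the cell count on the last image divided by that on the first, taken at 24, 48 and 72 h. The GGR index is treated global growth divided by control global growth. Run once in duplicate; mean ± SEM.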

A short description of data set [8]: Stability in human Hs683 cells assessed as photosensitivity at 1 to 40 uM by quantitative video microscopic analysis. It is filed as ADME, cell-based. As to conditions: hs 683, 40 µM.
Data set [9] can be described thus: Stability in human Hs683 cells assessed as photoactivity at 1 to 40 uM by quantitative video microscopic analysis. It is filed as ADME, cell-based. As to conditions: hs 683, 40 µM.

Consider `C=C1CC[C@@H]2[C@](C)(CC[C@H]3O[C@H](C=C(C)C)C[C@@]23C)[C@@H]1Cc1c(OC)c(C)c(C)oc1=O`, for which the IC50 (usually the midpoint of a concentration-inhibition curve) in data set [1] was determined as 0.4 µM; in the data set on A549, 16 µM; in the data set with MCF7, 38 µM; with SK-MEL-28, 48 µM; in [2], 1 µM.
As for `C=C1CC[C@H]2[C@](C)(CCC=C(C)C)[C@H](O)CC[C@]2(C)[C@@H]1Cc1c(O)c(C)c(C)oc1=O`, the IC50 in [1] was 2 µM; in [3], 84 µM; with A549 it was 29 µM; in the data set with MCF7, 2 µM; in the data set with SK-MEL-28 it was 88 µM; in data set [2], 3 µM.
On to `C=C1CC[C@@H]2[C@](C)(CC[C@H]3CO[C@H](C=C(C)C)C[C@]32C)[C@@H]1Cc1c(O)c(C)c(C)oc1=O`, for which the IC50 in [1] is 49 µM; with A549, 35 µM; in the data set on MCF7, 24 µM; in the data set on SK-MEL-28, 51 µM; in [2], 25 µM.
As to `C=C1CC[C@@H]2[C@](C)(CC[C@H]3O[C@H](C=C(C)C)C[C@@]23C)[C@@H]1Cc1c(OC(C)=O)c(C)c(C)oc1=O`, the IC50 was 1 µM in data set [1]; 47 µM in the data set with A549; 41 µM in the data set on MCF7; 84 µM in the data set on SK-MEL-28; 2 µM in [2].
`C=C1CC[C@H]2[C@]3(C)C[C@@H](C=C(C)C)O[C@H]3CC[C@]2(C)[C@@H]1Cc1c(O)c(C)c(C)oc1=O`: the result in the data set on Hs 683 [4], with U-373MG ATCC, in the data set on A549, in the data set on MCF7, with SK-MEL-28 and in the data set with B16-F10 was inactive.
As to `C=C1CC[C@@H]2[C@](C)(CC[C@H](O)[C@@]2(C)CCC=C(C)C)[C@@H]1Cc1c(O)c(C)c(C)oc1=O`, the outcome with Hs 683 [4], in the data set with U-373MG ATCC, in the data set with A549, with MCF7, in the data set with SK-MEL-28 and in the data set with B16-F10 was inactive.
On to `C=C1CC[C@@H]2[C@](C)(CC[C@H]3O[C@H](C=C(C)C)C[C@@]23C)[C@@H]1Cc1c(O)c(C)c(C)oc1=O`, for which the IC50 was 1 µM in [1]; 63 µM in data set [3]; 33 µM with A549; 19 µM in the data set with MCF7; 73 µM with SK-MEL-28; 1 µM in [2]. Besides, the result in the data set on Hs 683 [5] and with Hs 683 [6] was Active. Also, the inhibition of growth at 1 µM in data set [7] stood at 50%. The Stability result in data set [8] and in data set [9] was “Stable” in each case.
